# Measured values as given in ChEMBL document CHEMBL4715736, “Identification of anticancer agents based on the thieno[2,3-b]pyridine and 1H-pyrazole molecular scaffolds” (2016).
# Experiments:
# Type in all cases: functional
# [1] = tested on: T47D; assay: Growth inhibition of human T47D cells assessed as cell growth at 1 uM incubated for 48 hrs by sulforhodamine B assay relative to control; conditions: read-out: Activity
# [2] = tested on: NCI-H226; assay: Growth inhibition of human NCI-H226 cells assessed as cell growth at 1 uM incubated for 48 hrs by sulforhodamine B assay relative to control; conditions: read-out: Activity
# [3] = tested on: HCT-15; assay: Growth inhibition of human HCT-15 cells assessed as cell growth at 0.01 uM incubated for 48 hrs by sulforhodamine B assay relative to control; conditions: read-out: Activity
# [4] = tested on: NCI-H322M; assay: Growth inhibition of human NCI-H322M cells assessed as cell growth at 1 uM incubated for 48 hrs by sulforhodamine B assay relative to control; conditions: read-out: Activity
# [5] = tested on: PC-3; assay: Growth inhibition of human PC-3 cells assessed as cell growth at 100 uM incubated for 48 hrs by sulforhodamine B assay relative to control; conditions: read-out: Activity
# [6] = tested on: CAKI-1; assay: Growth inhibition of human CAKI-1 cells assessed as cell growth at 1 uM incubated for 48 hrs by sulforhodamine B assay relative to control; conditions: read-out: Activity
# Outline: (§1)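 NCI Developmental Therapeutics Program NCI60 panel. Compounds that were active in the 10 µM one-dose screen went on to dose–response testing. Growth at each concentration is expressed relative to untreated control (100%). GI50 (concentration giving 50% of maximal inhibition of proliferation) and TGI (concentration giving total growth inhibition) were derived from the curves.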
# [7] = tested on: MDA-MB-468; assay: Growth inhibition of human MDA-MB-468 cells assessed as cell growth at 100 uM incubated for 48 hrs by sulforhodamine B assay relative to control; conditions: read-out: Activity
# [8] = tested on: SK-MEL-5; assay: Growth inhibition of human SK-MEL-5 cells assessed as cell growth at 0.01 uM incubated for 48 hrs by sulforhodamine B assay relative to control; conditions: read-out: Activity
# [9] = tested on: SNB-19; assay: Growth inhibition of human SNB-19 cells incubated for 48 hrs by sulforhodamine B assay
# Outline: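 NCI DTP 60-line human tumour panel. Dose-response curves were run only for ligands active in the initial 10 µM screen. GI50 (concentration giving 50% of maximal inhibition of proliferation) and TGI (concentration giving total growth inhibition) were derived from these curves.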
# [10] = tested on: PC-3; assay: Growth inhibition of human PC-3 cells assessed as cell growth at 0.01 uM incubated for 48 hrs by sulforhodamine B assay relative to control; conditions: read-out: Activity
# [11] = tested on: UO-31; assay: Growth inhibition of human UO-31 cells assessed as cell growth at 1 uM incubated for 48 hrs by sulforhodamine B assay relative to control; conditions: read-out: Activity
# [12] = tested on: SK-OV-3; assay: Growth inhibition of human SK-OV-3 cells assessed as cell growth at 1 uM incubated for 48 hrs by sulforhodamine B assay relative to control; conditions: read-out: Activity
# [13] = tested on: HCT-15; assay: Growth inhibition of human HCT-15 cells assessed as cell growth at 1 uM incubated for 48 hrs by sulforhodamine B assay relative to control; conditions: read-out: Activity
# [14] = tested on: A498; assay: Growth inhibition of human A498 cells assessed as cell growth at 0.1 uM incubated for 48 hrs by sulforhodamine B assay relative to control; conditions: read-out: Activity; outline: as §1
# [15] = tested on: SNB-19; assay: Growth inhibition of human SNB-19 cells assessed as cell growth at 0.01 uM incubated for 48 hrs by sulforhodamine B assay relative to control; conditions: read-out: Activity
# [16] = tested on: U-251; assay: Growth inhibition of human U-251 cells assessed as cell growth at 0.01 uM incubated for 48 hrs by sulforhodamine B assay relative to control; conditions: read-out: Activity
# [17] = tested on: T47D; assay: Growth inhibition of human T47D cells assessed as cell growth at 100 uM incubated for 48 hrs by sulforhodamine B assay relative to control; conditions: read-out: Activity
# [18] = tested on: SK-MEL-5; assay: Growth inhibition of human SK-MEL-5 cells assessed as cell growth at 1 uM incubated for 48 hrs by sulforhodamine B assay relative to control; conditions: read-out: Activity
# [19] = tested on: MDA-MB-468; assay: Growth inhibition of human MDA-MB-468 cells assessed as cell growth at 1 uM incubated for 48 hrs by sulforhodamine B assay relative to control; conditions: read-out: Activity
# [20] = tested on: SK-OV-3; assay: Growth inhibition of human SK-OV-3 cells assessed as cell growth at 100 uM incubated for 48 hrs by sulforhodamine B assay relative to control; conditions: read-out: Activity
# [21] = tested on: HOP-92; assay: Growth inhibition of human HOP-92 cells assessed as cell growth at 0.01 uM incubated for 48 hrs by sulforhodamine B assay relative to control; conditions: read-out: Activity
# [22] = tested on: IGROV-1; assay: Growth inhibition of human IGROV-1 cells assessed as cell growth at 0.1 uM incubated for 48 hrs by sulforhodamine B assay relative to control; conditions: read-out: Activity
# [23] = tested on: SW-620; assay: Growth inhibition of human SW-620 cells assessed as cell growth at 100 uM incubated for 48 hrs by sulforhodamine B assay relative to control; conditions: read-out: Activity
# [24] = tested on: NCI-H460; assay: Growth inhibition of human NCI-H460 cells incubated for 48 hrs by sulforhodamine B assay
# Outline: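 NCI60 panel at the NCI Developmental Therapeutics Program. Only compounds active in the 10 µM screen went to dose-response testing. GI50, the concentration giving 50% of maximal inhibition of proliferation, and TGI, the concentration giving total growth inhibition, were derived from the dose-response curves.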
# [25] = tested on: COLO 205; assay: Growth inhibition of human COLO 205 cells assessed as cell growth at 100 uM incubated for 48 hrs by sulforhodamine B assay relative to control; conditions: read-out: Activity; outline: as §1
# [26] = tested on: OVCAR-4; assay: Growth inhibition of human OVCAR-4 cells assessed as cell growth at 100 uM incubated for 48 hrs by sulforhodamine B assay relative to control; conditions: read-out: Activity
# [27] = tested on: NCI-H226; assay: Growth inhibition of human NCI-H226 cells assessed as cell growth at 0.01 uM incubated for 48 hrs by sulforhodamine B assay relative to control; conditions: read-out: Activity
# [28] = tested on: NCI/ADR-RES; assay: Growth inhibition of human NCI/ADR-RES cells assessed as cell growth at 0.01 uM incubated for 48 hrs by sulforhodamine B assay relative to control; conditions: read-out: Activity
# [29] = tested on: OVCAR-8; assay: Growth inhibition of human OVCAR-8 cells assessed as cell growth at 100 uM incubated for 48 hrs by sulforhodamine B assay relative to control; conditions: read-out: Activity
# [30] = tested on: OVCAR-3; assay: Growth inhibition of human OVCAR-3 cells assessed as cell growth at 0.1 uM incubated for 48 hrs by sulforhodamine B assay relative to control; conditions: read-out: Activity
# [31] = tested on: NCI-H522; assay: Growth inhibition of human NCI-H522 cells assessed as cell growth at 1 uM incubated for 48 hrs by sulforhodamine B assay relative to control; conditions: read-out: Activity
# [32] = tested on: SK-OV-3; assay: Growth inhibition of human SK-OV-3 cells assessed as cell growth at 0.01 uM incubated for 48 hrs by sulforhodamine B assay relative to control; conditions: read-out: Activity
# [33] = tested on: 786-0; assay: Growth inhibition of human 786-0 cells assessed as cell growth at 1 uM incubated for 48 hrs by sulforhodamine B assay relative to control; conditions: read-out: Activity; outline: as §1
# [34] = tested on: A549; assay: Growth inhibition of human A549/ATCC cells assessed as cell growth at 0.1 uM incubated for 48 hrs by sulforhodamine B assay relative to control; conditions: read-out: Activity; outline: as §1
# [35] = tested on: SK-MEL-28; assay: Growth inhibition of human SK-MEL-28 cells assessed as cell growth at 1 uM incubated for 48 hrs by sulforhodamine B assay relative to control; conditions: read-out: Activity
Compound,growth at 1 µM [1] [%],growth at 1 µM [2] [%],growth at 0.01 µM [3] [%],growth at 1 µM [4] [%],growth at 100 µM [5] [%],growth at 1 µM [6] [%],growth at 100 µM [7] [%],growth at 0.01 µM [8] [%],GI50 [9] [µM],LC50 [9] [µM],TGI [9] [µM],growth at 0.01 µM [10] [%],growth at 1 µM [11] [%],growth at 1 µM [12] [%],growth at 1 µM [13] [%],growth at 0.1 µM [14] [%],growth at 0.01 µM [15] [%],growth at 0.01 µM [16] [%],growth at 100 µM [17] [%],growth at 1 µM [18] [%],further results
COc1cccc(NC(=O)c2sc3nc4c(cc3c2N)CN(Cc2ccccc2)CC4)c1,71,81,92,83,-2,78,-8,99,4.75,> 100,> 100,94,77,81,49,84,98,99,-19,58,growth at 1 µM [19]: 64%; growth at 100 µM [20]: -66%; growth at 0.01 µM [21]: 90%; growth at 0.1 µM [22]: 102%; growth at 100 µM [23]: -5%; GI50 [24]: 4.18 µM; LC50 [24]: > 100 µM; TGI [24]: 30.9 µM; growth at 100 µM [25]: -16%; growth at 100 µM [26]: -32%; growth at 0.01 µM [27]: 93%; growth at 0.01 µM [28]: 102%; growth at 100 µM [29]: -2%; growth at 0.1 µM [30]: 103%; growth at 1 µM [31]: 74%; growth at 0.01 µM [32]: 92%; growth at 1 µM [33]: 85%; growth at 0.1 µM [34]: 93%; growth at 1 µM [35]: 68%
Cc1cc(C)c(NC(=O)c2sc3nc4c(cc3c2N)CN(Cc2ccccc2)CC4)c(C)c1,77,78,93,102,15,76,-1,98,7.21,> 100,> 100,94,77,88,68,91,98,99,1,59,growth at 1 µM [19]: 63%; growth at 100 µM [20]: 16%; growth at 0.01 µM [21]: 85%; growth at 0.1 µM [22]: 94%; growth at 100 µM [23]: -43%; GI50 [24]: 3.29 µM; LC50 [24]: > 100 µM; TGI [24]: 16.3 µM; growth at 100 µM [25]: -60%; growth at 100 µM [26]: 28%; growth at 0.01 µM [27]: 92%; growth at 0.01 µM [28]: 104%; growth at 100 µM [29]: 14%; growth at 0.1 µM [30]: 105%; growth at 1 µM [31]: 66%; growth at 0.01 µM [32]: 92%; growth at 1 µM [33]: 82%; growth at 0.1 µM [34]: 96%; growth at 1 µM [35]: 70%
CN1CCc2nc3sc(C(N)=O)c(N)c3c(-c3cccs3)c2C1,84,88,103,99,6,82,-59,96,4.34,> 100,> 100,105,95,89,93,111,103,99,2,64,growth at 1 µM [19]: 77%; growth at 100 µM [20]: 17%; growth at 0.01 µM [21]: 127%; growth at 0.1 µM [22]: 116%; growth at 100 µM [23]: 3%; GI50 [24]: 3.71 µM; LC50 [24]: > 100 µM; TGI [24]: > 100 µM; growth at 100 µM [25]: -60%; growth at 100 µM [26]: 6%; growth at 0.01 µM [27]: 93%; growth at 0.01 µM [28]: 100%; growth at 100 µM [29]: 5%; growth at 0.1 µM [30]: 99%; growth at 1 µM [31]: 86%; growth at 0.01 µM [32]: 93%; growth at 1 µM [33]: 107%; growth at 0.1 µM [34]: 95%; growth at 1 µM [35]: 95%
